The term MIC denotes the smallest concentration in the dilution series that meets the test's criterion for growth inhibition.

The text below walks through data of ChEMBL document CHEMBL3286367, “Synthesis of new class of spirocarbocycle derivatives by multicomponent domino reaction and their evaluation for antimicrobial, anticancer activity and molecular docking studies” (2014).

Converted amounts (≈) assume the structure as drawn. The source made the active and inactive calls.

In assay [1] the test system is Klebsiella aerogenes. In words: Antimicrobial activity against Enterobacter aerogenes MTCC 111 assessed as zone of inhibition at 1 mg/disc after 24 hrs incubation by disc diffusion assay. Type of assay: functional. In short, it runs like this:
(§1)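 Inocula grown in Mueller Hinton broth for 24 h at 37 °C and swabbed onto Mueller Hinton agar. Discs carried 1 mg compound each and stood 30 min at room temperature before 24 h incubation at 37 °C. Solvent as negative control. Inhibition zones recorded in mm; experiment done twice.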
(In agar diffusion tests the substance spreads into inoculated agar from a disc or well.)

For assay [2], the system named is Micrococcus luteus. The assay is described as follows: Antimicrobial activity against Micrococcus luteus MTCC 106 assessed as zone of inhibition at 1 mg/disc after 24 hrs incubation by disc diffusion assay. It is filed as functional. In short, it runs like this: as §1
Assay [3] relates to Micrococcus luteus. The assay is described as follows: Antimicrobial activity against Micrococcus luteus MTCC 106 assessed as absence of visible growth after 48 to 72 hrs. It is filed as functional.
The test system of assay [4] is Staphylococcus aureus. In words: Antimicrobial activity against Staphylococcus aureus MTCC 96 assessed as zone of inhibition at 1 mg/disc after 24 hrs incubation by disc diffusion assay. It is filed as functional. A digest of the protocol: as §1
The test system of assay [5] is Staphylococcus aureus. The assay is described as follows: Antimicrobial activity against methicillin-resistant Staphylococcus aureus assessed as absence of visible growth after 48 to 72 hrs. It is filed as functional. A digest of the protocol: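 Broth two-fold serial dilution in 96-well plates, 1000 to 7.81 µg/mL, compound dissolved in DMSO (2%). Inoculum grown in Mueller Hinton broth 24 h at 37°C. Streptomycin positive control. 5 µl of tested broth plated on MHA; MIC is the lowest concentration inhibiting visible growth on agar.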

Assay [6] has as its system Staphylococcus epidermidis. The assay is described as follows: Antimicrobial activity against Staphylococcus epidermidis MTCC 3615 assessed as absence of visible growth after 48 to 72 hrs. It is filed as functional.
The test system of assay [7] is Salmonella typhimurium. The assay is described as follows: Antimicrobial activity against Salmonella typhimurium MTCC 1251 assessed as zone of inhibition at 1 mg/disc after 24 hrs incubation by disc diffusion assay. Type of assay: functional, Salmonella enterica subsp. enterica serovar Typhimurium. A digest of the protocol: as §1
A further assay relates to Malassezia pachydermatis. In words: Antifungal activity against Malassezia pachydermatis assessed as zone of inhibition at 1 mg/disc after 48 hrs incubation by disc diffusion assay. It is filed as functional. In short, it runs like this: (§2)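 Disc diffusion on Mueller Hinton agar with swabbed cultures, 1 mg compound per disc. Discs stood 30 min at room temperature for diffusion, then plates incubated 48 h at 28 °C. Solvent as negative control. Yeast pre-grown in Sabouraud dextrose broth at 28 °C for 48-72 h; filamentous fungal spores came from SDA slants grown 10 days at 28 °C. Zone diameters in mm; run twice.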

Assay [8] concerns Staphylococcus epidermidis. The assay is described as follows: Antimicrobial activity against Staphylococcus epidermidis MTCC 3615 assessed as zone of inhibition at 1 mg/disc after 24 hrs incubation by disc diffusion assay. It is filed as functional. A digest of the protocol:
as §1

Assay [9] concerns Proteus vulgaris. The assay is described as follows: Antimicrobial activity against Proteus vulgaris MTCC 1771 assessed as absence of visible growth after 24 hrs.
For assay [10], the system named is Shigella flexneri. In words: Antimicrobial activity against Shigella flexneri MTCC 1457 assessed as absence of visible growth after 24 hrs.
Another assay has as its system Candida albicans. The assay is described as follows: Antifungal activity against Candida albicans MTCC 227 assessed as zone of inhibition at 1 mg/disc after 48 hrs incubation by disc diffusion assay. It is filed as functional. In short, it runs like this: as §2
Assay [11] deals with Klebsiella pneumoniae. In words: Antimicrobial activity against Klebsiella pneumonia MTCC 109 assessed as zone of inhibition at 1 mg/disc after 24 hrs incubation by disc diffusion assay. Type of assay: functional. In short, it runs like this:
as §1

Assay [12] has as its system Proteus vulgaris. The assay is described as follows: Antimicrobial activity against Proteus vulgaris MTCC 1771 assessed as zone of inhibition at 1 mg/disc after 24 hrs incubation by disc diffusion assay. It is filed as functional. A digest of the protocol:
as §1

The subject of assay [13] is Salmonella typhimurium. In words: Antimicrobial activity against Salmonella typhimurium MTCC 1251 assessed as absence of visible growth after 48 to 72 hrs. It is filed as functional, Salmonella enterica subsp. enterica serovar Typhimurium. To be noted: Salmonella enterica.
In assay [14] the test system is Shigella flexneri. The assay is described as follows: Antimicrobial activity against Shigella flexneri MTCC 1457 assessed as zone of inhibition at 1 mg/disc after 24 hrs incubation by disc diffusion assay. Type of assay: functional. A digest of the protocol:
as §1

Assay [15] deals with Klebsiella aerogenes. In words: Antimicrobial activity against Enterobacter aerogenes MTCC 111 assessed as absence of visible growth after 48 to 72 hrs. It is filed as functional.
Assay [16] relates to Staphylococcus aureus. The assay is described as follows: Antimicrobial activity against methicillin-resistant Staphylococcus aureus assessed as zone of inhibition at 1 mg/disc after 24 hrs incubation by disc diffusion assay. It is filed as functional. A digest of the protocol:
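Inoculum grown in Mueller Hinton broth 24 h at 37°C, swabbed onto Mueller Hinton agar and dried 10 min. Discs loaded at 1 mg/disc, then 30 min at room temperature for diffusion. Plates incubated 24 h at 37°C. Solvent negative control; streptomycin positive control. Zone of inhibition read in mm; experiment done twice.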

Assay [17] concerns Staphylococcus aureus. In words: Antimicrobial activity against Staphylococcus aureus MTCC 96 assessed as absence of visible growth after 24 hrs.
Assay [18] relates to Klebsiella pneumoniae. In words: Antimicrobial activity against Klebsiella pneumonia MTCC 109 assessed as absence of visible growth after 48 to 72 hrs. Type of assay: functional.
The test system of assay [19] is Klebsiella pneumoniae. In words: Antimicrobial activity against Klebsiella pneumonia MTCC 109 assessed as absence of visible growth after 24 hrs.
Assay [20] relates to A549. In words: Anticancer activity against human A549 cells assessed as cell growth inhibition at 10 ug/ml by MTT assay. Type of assay: functional. The settings on record: read-out: GI. A digest of the protocol:
(§3)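 A549 cells kept in DMEM with 10% FBS, 2 mM L-glutamine, penicillin/streptomycin, pH 7.2. Seeded at 5000 cells/well in medium with compound at 5–50 µg/mL. Grown at 37 °C, 5% CO2. Medium then replaced by 1 mg/mL MTT for 4 h and formazan dissolved in DMSO. Absorbance read at 540 nm; three replicate experiments.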

Assay [21] relates to A549. The assay is described as follows: Anticancer activity against human A549 cells assessed as cell growth inhibition at 30 ug/ml by MTT assay. It is filed as functional. The settings on record: read-out: GI. A digest of the protocol:
as §3

The subject of assay [22] is Staphylococcus aureus. In words: Antimicrobial activity against Staphylococcus aureus MTCC 96 assessed as absence of visible growth after 48 to 72 hrs. Type of assay: functional.
The subject of assay [23] is A549. The assay is described as follows: Anticancer activity against human A549 cells assessed as cell growth inhibition at 40 ug/ml by MTT assay. Type of assay: functional. The settings on record: read-out: GI. A digest of the protocol:
as §3
On the technique in general: Formazan colour is commonly taken as a measure of viable cells.

Assay [24] concerns A549. The assay is described as follows: Anticancer activity against human A549 cells assessed as cell growth inhibition at 20 ug/ml by MTT assay. It is filed as functional. To be noted: read-out: GI. A digest of the protocol:
as §3

Assay [25] deals with A549. In words: Anticancer activity against human A549 cells assessed as cell growth inhibition at 50 ug/ml by MTT assay. Type of assay: functional. The settings on record: read-out: GI. In short, it runs like this: as §3
In assay [26] the test system is Proteus vulgaris. In words: Antimicrobial activity against Proteus vulgaris MTCC 1771 assessed as absence of visible growth after 48 to 72 hrs. It is filed as functional.
For assay [27], the system named is A549. In words: Anticancer activity against human A549 cells assessed as cell growth inhibition at 5 ug/ml by MTT assay. Type of assay: functional. The settings on record: read-out: GI. A digest of the protocol: as §3
Assay [28] relates to Shigella flexneri. In words: Antimicrobial activity against Shigella flexneri MTCC 1457 assessed as absence of visible growth after 48 to 72 hrs. It is filed as functional.
Assay [29] concerns Staphylococcus epidermidis. The assay is described as follows: Antimicrobial activity against Staphylococcus epidermidis MTCC 3615 assessed as absence of visible growth after 24 hrs.

For the compound `N#CC1=C(N)[C@]2(C(=O)Nc3ccccc32)[C@@H](c2cccc3ccccc23)[C@@H]2CCCC=C12`, the “inhibition zone (IZ)” value with Klebsiella aerogenes [1] is given as 18 mm; with Micrococcus luteus [2] it was 10 mm; in the assay on Salmonella typhimurium [7] it was 14 mm; in the assay with Malassezia pachydermatis, 9 mm; in assay [8] it was 15 mm; in the assay on Klebsiella pneumoniae [11] it was 16 mm. In addition, the “inhibition zone (IZ)” value with Shigella flexneri [14] worked out at 12 mm. Also, the MIC with Micrococcus luteus [3] came to 250 µg/mL (≈ 599 µM); in assay [6] it was 125 µg/mL (≈ 299 µM); in the assay with Shigella flexneri [10] it was 500 µg/mL (≈ 1200 µM); in the assay on Salmonella typhimurium [13], 250 µg/mL (≈ 599 µM); in the assay on Klebsiella aerogenes [15], 125 µg/mL (≈ 299 µM); with Klebsiella pneumoniae [18] it was 125 µg/mL (≈ 299 µM). The inhibition result in the assay on Staphylococcus aureus [4], in the assay on Staphylococcus aureus [5], in the assay with Proteus vulgaris [9], in the assay on Candida albicans, in the assay on Proteus vulgaris [12] and with Staphylococcus aureus [16] was “inactive” in each case. In addition, the inhibition result in the assay on Staphylococcus aureus [17] was “inactive”.
As for `Cc1ccc([C@H]2[C@@H]3CCCCC=C3C(C#N)=C(N)C23C(=O)c2ccccc2C3=O)cc1` (relative stereo), the “inhibition zone (IZ)” value in the assay on Klebsiella aerogenes [1] is given as 18 mm; in the assay with Micrococcus luteus [2], 10 mm; with Staphylococcus aureus [4], 13 mm; in the assay with Salmonella typhimurium [7], 19 mm; with Malassezia pachydermatis it was 10 mm; in assay [8], 16 mm. Moreover, the “inhibition zone (IZ)” value with Candida albicans amounted to 10 mm; in the assay on Klebsiella pneumoniae [11] it was 20 mm; in the assay with Proteus vulgaris [12] it was 22 mm; in the assay with Shigella flexneri [14], 23 mm; with Staphylococcus aureus [16], 17 mm. In addition, the MIC came to 62.5 µg/mL (≈ 153 µM) with Klebsiella pneumoniae [19]; 250 µg/mL (≈ 612 µM) with Micrococcus luteus [3]; 125 µg/mL (≈ 306 µM) with Staphylococcus aureus [5]; 250 µg/mL (≈ 612 µM) in the assay with Staphylococcus aureus [22]; 125 µg/mL (≈ 306 µM) with Salmonella typhimurium [13]; 125 µg/mL (≈ 306 µM) in the assay with Klebsiella aerogenes [15]. The figures for the MIC (in the assay on Proteus vulgaris [26]; in the assay on Shigella flexneri [28]; in assay [29]) were 62.5 µg/mL (≈ 153 µM), 62.5 µg/mL (≈ 153 µM) and 250 µg/mL (≈ 612 µM), respectively. Also, in the assay with A549 [20], the inhibition of growth at 10 µg/mL was 10.5%. Further, in the assay with A549 [21], the inhibition of growth at 30 µg/mL worked out at 30.8%. In addition, the inhibition of growth at 40 µg/mL with A549 [23] is 46.6%. The inhibition of growth at 20 µg/mL in the assay with A549 [24] is 18.6%. Also, in the assay on A549 [25], the inhibition of growth at 50 µg/mL is 59.6%. Further, the inhibition of growth at 5 µg/mL in the assay on A549 [27] turned out to be 3.7%.
Turning to `N#CC1=C(N)[C@]2(C(=O)Nc3ccccc32)[C@@H](c2ccc(Cl)cc2)[C@@H]2CCCC=C12`, the “inhibition zone (IZ)” value in the assay on Klebsiella aerogenes [1] is 10 mm; in the assay on Micrococcus luteus [2], 9 mm; in the assay on Salmonella typhimurium [7], 12 mm; in the assay with Malassezia pachydermatis, 11 mm; in [8], 13 mm; in the assay on Candida albicans, 9 mm. In addition, the “inhibition zone (IZ)” value with Klebsiella pneumoniae [11] came to 16 mm; in the assay on Proteus vulgaris [12], 17 mm; in the assay with Shigella flexneri [14], 10 mm. For the same compound, the MIC in the assay on Klebsiella pneumoniae [19] was found to be 125 µg/mL (≈ 311 µM); in the assay on Micrococcus luteus [3], 1000 µg/mL (≈ 2490 µM); in assay [6], 250 µg/mL (≈ 622 µM); in the assay on Shigella flexneri [10], 250 µg/mL (≈ 622 µM); in the assay on Salmonella typhimurium [13], 250 µg/mL (≈ 622 µM); in the assay with Klebsiella aerogenes [15], 250 µg/mL (≈ 622 µM). Further, the MIC in the assay with Proteus vulgaris [26] worked out at 125 µg/mL (≈ 311 µM). Further, the inhibition result in the assay on Staphylococcus aureus [4], with Staphylococcus aureus [5], with Staphylococcus aureus [16] and in the assay with Staphylococcus aureus [17] was “inactive” in each case.
